Here are results for 42 compounds from ChEMBL document CHEMBL1811908, “Design of HIV-1 integrase inhibitors targeting the catalytic domain as well as its interaction with LEDGF/p75: a scaffold hopping approach using salicylate and catechol groups” (Bioorg Med Chem, 2011).

The target in data set [1] is T1, Human immunodeficiency virus type 1 integrase (Human immunodeficiency virus 1, UniProt Q7ZJM1). The data set is described as follows: Inhibition of wild-type HIV1 integrase 3'-processing activity using [32P]-5'-end-labeled 5'-GTGTGGAAAATCTCTAGCAGT-3' as substrate after 1 hr.
Data set [2] can be described thus: (§1) Cytotoxicity against human NCI-H630 cells after 72 hrs by MTT assay. Conditions: NCI-H630 cells. The data set is classed as cell-based. The essentials:
(§2)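 H630 colon cancer cells seeded, attached overnight, then continuously exposed to compound (DMSO stocks) for 72 h. MTT added to 0.5 mg/mL final, 4 h at 37°C; supernatant removed, DMSO added, absorbance read at 570 nm. IC50 taken from plot of log concentration versus percentage of cells killed.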

In data set [3] the target is T1, Human immunodeficiency virus type 1 integrase. The data set is described as follows: Inhibition of wild-type HIV1 integrase strand transfer activity using [32P]-5'-end-labeled 5'-GTGTGGAAAATCTCTAGCAGT-3' as substrate after 1 hr.
A short description of data set [4]: Inhibition of HIV1 His6-tagged integrase-LEDGF/p75 interaction after 30 mins by AlphaScreen assay. The essentials: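 His6-tagged IN (300 nM final) preincubated with compound (0.1–100 μM) 30 min at 4°C in 25 mM Tris-HCl pH 7.4, 150 mM NaCl, 1 mM MgCl2, 0.01% Tween-20, 0.1% BSA; 100 nM Flag-LEDGF/p75 added, 1 h at 4°C. Ni-chelate acceptor and anti-Flag donor beads (20 μg/ml each) added, 1 h at 30°C; AlphaScreen emission read.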

Data set [5] deals with NCI-H630. The description is as §1. Conditions: nci-h630, 72 h. In kind it is cell-based. The procedure, abridged:
as §2

T1 sequence (Q7ZJM1 whole entry): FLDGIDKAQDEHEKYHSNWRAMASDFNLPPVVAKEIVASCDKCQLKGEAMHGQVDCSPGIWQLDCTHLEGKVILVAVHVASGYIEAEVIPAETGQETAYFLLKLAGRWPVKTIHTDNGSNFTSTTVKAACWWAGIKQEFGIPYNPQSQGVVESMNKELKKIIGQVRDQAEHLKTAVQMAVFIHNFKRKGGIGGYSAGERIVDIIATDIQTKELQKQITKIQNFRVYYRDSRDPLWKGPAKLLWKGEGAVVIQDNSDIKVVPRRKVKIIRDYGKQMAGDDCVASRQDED

In the case of `O=C(O)c1cccc(OCc2ccccc2)c1O`, the IC50 in data set [1] and in data set [3] was over 100 µM each time. Besides, in data set [2], the cytotoxic concentration (CC50) at 72 h is over 40 µM.
`O=C(O)c1cccc(OCc2ccc(F)cc2)c1O`: the IC50 in data set [1] and in data set [3] was over 100 µM each time. Besides, the CC50 at 72 h in data set [2] is over 40 µM.
With `O=C(O)c1cccc(OCc2ccc3ccccc3c2)c1O`, the IC50 in data set [1] was over 100 µM; in data set [3], 140 µM. Besides, in data set [2], the CC50 at 72 h was over 40 µM.
Turning to `O=C(O)c1ccc(OCc2ccccc2)cc1O`, the IC50 in data set [1] and in data set [3] was over 100 µM in each case. This compound also displayed a CC50 at 72 h in data set [2] of over 40 µM.
For `O=C(O)c1ccc(OCc2ccc(F)cc2)cc1O`, the IC50 in data set [1] and in data set [3] was over 100 µM each time. This compound also yielded a CC50 at 72 h in data set [2] of over 40 µM.
In the case of `O=C(O)c1cc(OCc2ccccc2)ccc1O`, the IC50 in data set [1] and in data set [3] was over 100 µM each time. The same compound registered a CC50 at 72 h in data set [2] of over 40 µM.
Take `O=C(O)c1cc(OCc2ccc(F)cc2)ccc1O`: the IC50 in data set [1] and in data set [3] was over 100 µM each time. In data set [2], this compound gave a CC50 at 72 h of over 40 µM.
As to `O=C(O)c1c(O)cccc1OCc1ccc(F)cc1`, the IC50 in data set [1] and in data set [3] was over 100 µM in each case. In addition, the CC50 at 72 h in data set [2] was over 40 µM.
For `O=C(O)c1c(O)cccc1OCc1ccc2ccccc2c1`, the IC50 in data set [1] is over 100 µM; in data set [3], 186 µM. For the same compound, the CC50 at 72 h in data set [2] is over 40 µM.
For the compound `O=C(NO)c1cccc(OCc2ccc(F)cc2)c1O`, the IC50 in data set [1] and in data set [3] was over 100 µM each time.
Regarding `O=C(NO)c1ccc(OCc2ccc(F)cc2)cc1O`, the IC50 is over 100 µM in data set [1] and 100 µM in data set [3].
On to `O=C(NO)c1cc(OCc2ccc(F)cc2)ccc1O`, for which the IC50 in data set [1] is over 100 µM; in data set [3] it was 85 µM.
As to `O=C(NO)c1c(O)cccc1OCc1ccc(F)cc1`, the IC50 is over 100 µM in data set [1] and 97 µM in data set [3].
Regarding `O=C(NCc1ccc(F)cc1)c1cccc(OCc2ccccc2)c1O`, the results for the IC50 in data set [1] and in data set [3] were over 333 µM and 111 µM, respectively. For the same compound, the CC50 at 72 h in data set [2] was over 40 µM.
As for `O=C(NCc1cccc2ccccc12)c1cccc(O)c1O`, the IC50 in data set [4] is 34 µM; in data set [1] it was over 100 µM; in data set [3] it was 26 µM. Half-maximal cytotoxicity in data set [5] (CC50) was put at 21 µM.
For the compound `O=C(NCc1ccc(F)c(F)c1)c1cccc(O)c1O`, the values for the IC50 in data set [4], in data set [1] and in data set [3] were 56 µM, over 100 µM and 23 µM, respectively. In data set [2], this compound had a CC50 at 72 h of over 40 µM.
As to `O=C(NCc1ccc2[nH]ccc2c1)c1cccc(O)c1O`, the midpoint of inhibition in data set [4], the IC50, lay at 45 µM. Besides, the CC50 at 72 h in data set [2] is over 40 µM.
`O=C(NCCc1c[nH]c2ccccc12)c1cccc(O)c1O`: the IC50 in data set [4] was 63 µM; in data set [1], 100 µM; in data set [3], 100 µM. For the same compound, in data set [5], the CC50 is 15 µM.
Take `O=C(Nc1ccc2[nH]ccc2c1)c1cccc(O)c1O`: the results for the IC50 in data set [4], in data set [1] and in data set [3] were 88 µM, over 100 µM and 58 µM, respectively. Besides, the CC50 at 72 h in data set [2] is over 40 µM.
Taken in the same sequence, the figures for `O=C(NCc1cccs1)c1cccc(O)c1O` were 95 µM, 83 µM, 12 µM and over 40 µM.
Consider `O=C(NCc1ccco1)c1cccc(O)c1O`, for which the IC50 in data set [4] was found to be 89 µM; in data set [1], 90 µM; in data set [3] it was 15 µM. In data set [2], this compound showed a CC50 at 72 h of over 40 µM.
Turning to `O=C(NCc1ccc(-c2cccs2)cc1)c1cccc(O)c1O`, the IC50 in data set [4] was over 100 µM; in data set [1] it was over 100 µM; in data set [3], 21 µM. The compound also gave a CC50 in data set [5] of 15 µM.
For `O=C(NC1CCNCC1)c1cccc(O)c1O`, the IC50 in data set [4], in data set [1] and in data set [3] was over 100 µM each time. In data set [2], the CC50 at 72 h is over 10 µM.
Consider `O=C(NC1CCCCC1)c1cccc(O)c1O`, for which the IC50 in data set [4], in data set [1] and in data set [3] was over 100 µM each time. The compound also showed a CC50 at 72 h in data set [2] of over 40 µM.
With `O=C(NCC1CCCCC1)c1cccc(O)c1O`, the IC50 in data set [4] is over 100 µM; in data set [1], over 100 µM; in data set [3], 18 µM. The compound further yielded a CC50 in data set [5] of 21 µM.
Take `CNC(=O)Cc1ccccc1CNC(=O)c1cccc(O)c1O`: the IC50 was over 100 µM in data set [4], over 100 µM in data set [1] and 56 µM in data set [3]. In addition, the CC50 at 72 h in data set [2] is over 40 µM.
In the case of `CNC(=O)c1cc(F)ccc1CNC(=O)c1cccc(O)c1O`, the figures for the IC50 in data set [4], in data set [1] and in data set [3] were over 100 µM, over 100 µM and 100 µM, respectively. The CC50 at 72 h in data set [2] is over 40 µM.
For the compound `O=C(NCc1ccc(F)cc1)c1cc(S(=O)(=O)N2CCCCC2)cc(O)c1O`, the half-maximal inhibitory concentration (IC50) was determined as 200 µM in data set [1] and 5 µM in data set [3]. Besides, in data set [5], it took 13 µM to reach half-maximal cytotoxicity (CC50).
As to `CNS(=O)(=O)c1cc(O)c(O)c(C(=O)NCc2ccc(F)cc2)c1`, the IC50 was over 100 µM in data set [4], over 100 µM in data set [1] and 44 µM in data set [3]. Moreover, in data set [2], the CC50 at 72 h was over 40 µM.
As to `CC(C)(C)NS(=O)(=O)c1cc(O)c(O)c(C(=O)NCc2ccc(F)cc2)c1`, the values for the IC50 in data set [4], in data set [1] and in data set [3] were 100 µM, 70 µM and 8 µM, respectively. Also, the CC50 at 72 h in data set [2] is over 10 µM.
Turning to `O=C(NCc1ccco1)c1cc(S(=O)(=O)N2CCCCC2)cc(O)c1O`, the IC50 in data set [4] was over 100 µM; in data set [1] it was over 100 µM; in data set [3], 13 µM. Also, in data set [5], the CC50 is 33 µM.
Consider `O=C(NCc1ccc(C(F)(F)F)cc1)c1cc(S(=O)(=O)N2CCCCC2)cc(O)c1O`, for which the results for the IC50 in data set [4], in data set [1] and in data set [3] were over 100 µM, 89 µM and 11 µM, respectively. The CC50 in data set [5] stood at 31 µM.
On to `O=C(NCC1CCCCC1)c1cc(S(=O)(=O)N2CCCCC2)cc(O)c1O`, for which the IC50 in data set [4] is 8 µM; in data set [1] it was 53 µM; in data set [3], 19 µM. The CC50 at 72 h in data set [2] is over 40 µM.
On the same counts, the results for `O=C(NCc1cccs1)c1cc(S(=O)(=O)N2CCCCC2)cc(O)c1O` are over 50 µM, over 100 µM, 44 µM and over 40 µM.
On to `CS(=O)(=O)Nc1cc(O)c(O)c(C(=O)NCc2ccc(F)cc2)c1`, for which the IC50 in data set [4] was 100 µM; in data set [1] it was over 100 µM; in data set [3] it was 34 µM.
In the case of `CC(=O)Nc1cc(O)c(O)c(C(=O)NCc2ccc(F)cc2)c1`, the IC50 is over 100 µM in data set [4], 55 µM in data set [1] and 14 µM in data set [3]. This compound also showed a CC50 at 72 h in data set [2] of under 10 µM.
Regarding `N#Cc1cc(O)c(O)c(C(=O)NCc2ccc(F)cc2)c1`, the figures for the IC50 in data set [1] and in data set [3] were 75 µM and 22 µM, respectively. The compound also yielded a CC50 at 72 h in data set [2] of over 10 µM.
On to `CN(C)Cc1ccc(C(=O)NCc2ccc(F)cc2)c(O)c1O`, for which the IC50 was over 50 µM in data set [4], over 100 µM in data set [1] and 20 µM in data set [3]. The compound further came in with a CC50 at 72 h in data set [2] of over 10 µM.
For `CN(C)Cc1ccc(C(=O)NCc2ccco2)c(O)c1O`, the IC50 is over 50 µM in data set [4], over 100 µM in data set [1] and 39 µM in data set [3]. Moreover, in data set [5], the CC50 was found to be 7 µM.
On to `COc1cc(S(=O)(=O)N2CCCCC2)cc(C(=O)NCc2ccco2)c1O`, for which the IC50 in data set [4] was 13 µM; in data set [1], over 100 µM; in data set [3] it was over 100 µM. This compound returned a CC50 at 72 h in data set [2] of over 25 µM.
As for `Nc1cccc(C(=O)NCc2ccco2)c1O`, the half-maximal inhibitory concentration (IC50) in data set [4] is 51 µM; in data set [1] it was over 100 µM; in data set [3], over 100 µM. The same compound registered a CC50 at 72 h in data set [2] of over 25 µM.
As to `O=C(NCc1ccc(F)cc1)c1cccc(O)c1O`, the IC50 in data set [4] was over 100 µM; in data set [1], 100 µM; in data set [3], 35 µM. The CC50 at 72 h in data set [2] is over 40 µM.
